Results on 99 molecules are retold here after PubChem BioAssay AID504383 (The Scripps Research Institute Molecular Screening Center, 2011).

The whole screen tested about 2,500 compounds, of which about 1,200 (48%) were called active.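 Rule for the calls: active = mean activation above the low control average plus 3 SD, as set in the primary screen (cut at about 12% in these data); inactive = the rest.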 So high a share suggests a set chosen from earlier hits. Some of the results follow.

For the test, the target named is Troponin I, cardiac muscle (Homo sapiens) + Troponin T, cardiac muscle (Homo sapiens) + Troponin C, slow skeletal and cardiac muscles (Homo sapiens) (UniProt P19429+P45379+P63316). Put plainly: cardiac RTF calcium sensitivity activators, confirmation, biochemical, IANBD-TnC fluorescence, triplicate (AID 504383).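 Note: 0% = DMSO at 0.472 mM calcium and 100% = DMSO at 2.9 mM calcium.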 The conditions noted are these: IANBD-labeled cardiac RTF, Ca2+ sensitivity fluorescence; at 7.2 µM; active compounds read high; scaled from EC20 to saturating calcium; tested at EC20 calcium, 0.472 mM. The gist of the method:
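Assay system: labelled regulated thin filaments / Timing: 15 min at 25 °C / Detection: fluorescence intensity of labelled filaments / Measure: fluorescence gain scaled between EC20 and EC100 calcium controls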
As for `COc1cc(C(=O)Nc2ccc(Cl)c(C(F)(F)F)c2)cc(OC)c1OC`, the activation is 9.75% (inactive).

For the molecule `O=[N+]([O-])c1cc(-c2nc(-c3ccncc3)no2)ccc1Cl`, the activation was 7.62% (inactive).

With `C[n+]1ccc(/C=C/c2c[nH]c3ccc(F)cc23)cc1`, the activation was 5.69% (inactive).

On to `COCC(=O)NC1CCN(S(=O)(=O)c2cccc(C(C)=O)c2)CC1`, for which the activation is 14.3% (active).

`Cc1ccc(-n2nnnc2-c2cnc3cc4c(cc3c2C)OCO4)cc1`: the activation is 4.93% (inactive).

As to `Cc1ccc(S(=O)(=O)NCCCCCC(=O)Nc2ccccc2C)cc1`, the activation is 34.1% (active).

Take `CCSc1cc(N2CCCC2)nc(-c2ccc(Cl)cc2)n1`: the activation is 6.74% (inactive).

Turning to `Cc1ccc(CNC(=O)CC(C)S(=O)(=O)c2ccc3c(c2)NC(=O)CS3)o1` (centres undefined), the activation was 354% (active).

`N#C/C(=C\c1coc2ccc(O)cc2c1=O)C(=O)Nc1nc2ccccc2s1`: the activation is 12.6% (active).

As for `COc1cccc2c1C(=O)c1c(O)c3c(c(O)c1C2=O)C[C@@](O)(C(=O)CO)C[C@@H]3O[C@H]1C[C@H](N)[C@H](O)[C@H](C)O1`, the activation is 3.66% (inactive).

In the case of `COC(=O)c1cc(-c2cccc(OC)c2)n[nH]1`, the activation is 16.6% (active).

Take `COc1ccc(C)cc1Nc1n[n+](-c2ccccc2)c(-c2cc([N+](=O)[O-])cc(OC)c2O)s1`: the activation was 5.27% (inactive).

`Cc1cc(NC(=O)CN2C(=O)[C@@H]3[C@H](C2=O)[C@@H]2C[C@H]3C(Br)C2Br)no1` (some centres undefined): the activation was 40% (active).

For the molecule `O=[n+]1c2c(n([O-])c3ccccc31)CCC2`, the activation was 29.4% (active).

Regarding `Cc1ccc(N=Cc2sc(O)c3ccccc23)c(C)c1`, the activation is 7.52% (inactive).

`CCN(CC(=O)N1CCCC1)S(=O)(=O)c1ccc(OC)cc1`: the activation is 262% (active).

With `COc1cccc2cc(-c3nc(-c4cccs4)cs3)c(=O)oc12`, the activation was 3.53% (inactive).

As for `O=C(O)C1CCC(CNCc2ccccc2Cl)CC1` (centres undefined), the activation is 10.5% (inactive).

On to `Cc1[nH]c(C)c(S(=O)(=O)N2c3ccccc3CC2C)c1C(=O)N1CCCCC1` (centres undefined), for which the activation is 137% (active).

On to `O=c1[nH][nH]c(C(F)(F)F)c1C=NCc1ccccc1Cl`, for which the activation was 33.6% (active).

In the case of `O=C(CSCc1c(F)cccc1Cl)Nc1ccccc1C(=O)N1CCOCC1`, the activation was 11.5% (inactive).

In the case of `CCOc1ccccc1N(CC(=O)Nc1ccc(OC)c(OC)c1)S(=O)(=O)c1ccccc1`, the activation was 5.99% (inactive).

Turning to `CN(C)c1ccc(/C=C/c2nc3ccccc3c(=O)n2-c2ccc(C(=O)O)cc2)cc1`, the activation was 2.26% (inactive).

As to `CCN(CC)c1ccc(/C=C2\SC(N)=NC2=O)cc1`, the activation was 108% (active).

As to `CN(C)c1ccc(/C=N/NC(=O)c2cnc3ccccc3c2)cc1`, the activation is 6.1% (inactive).

For the molecule `COc1ccc(CN(Cc2cccn2C)S(=O)(=O)c2ccccc2)cc1`, the activation is 9.11% (inactive).

For `COc1ccc(-c2nnc(-c3cccnc3)o2)cc1`, the activation was 48.2% (active).

Turning to `Cc1onc(-c2ccccc2)c1C(=O)Nc1nc(-c2cc(F)ccc2F)cs1`, the activation was -0.1% (inactive).

For the molecule `CCCc1cc(=O)[nH]c(SCC)n1`, the activation was 11.7% (active).

Regarding `COc1ccccc1N=C1NC(=O)/C(=C/c2ccc(N(C)C)cc2)S1`, the activation is 10.9% (inactive).

For `Cn1c(/C(C#N)=C(\O)CN2CCN(Cc3ccccc3)CC2)nc2ccccc21`, the activation was 7.65% (inactive).

Take `CCN1C(=O)/C(=C\C=C2/C=CC=CN2CC)SC1=S`: the activation was 431% (active).

For the molecule `Cn1cc(C2=C(c3ccc(Cl)cc3Cl)C(=O)NC2=O)c2ccccc21`, the activation was 32.9% (active).

For the molecule `Cc1cc(=O)oc2cc(OCC(=O)OCC(=O)NC(C)C)ccc12`, the activation is 14.7% (active).

Consider `COc1ccc(Br)cc1S(=O)(=O)Nc1ncccc1C`, for which the activation is 68.3% (active).

As for `Cc1ccc(NC(=S)Nc2ccc3nc(-c4ccccn4)c(-c4ccccn4)nc3c2)cc1C`, the activation is 15.9% (active).

Regarding `C#CCOCCOCCOCCNc1nc(N2CCN(C(=O)Cn3cc(CCCCN)nn3)CC2)nc(N2CCN(C(=O)Cn3cc(CC(C)O)nn3)CC2)n1` (centres undefined), the activation is 5.79% (inactive).

As to `Cc1cc2nc(C3CCCN(C(=O)NCc4ccccc4)C3)[nH]c2cc1C` (centres undefined), the activation was 35.4% (active).

On to `CCOc1ccc(Cn2c3ccc(OC)cc3c3nc4ccccc4nc32)cc1`, for which the activation was 81.5% (active).

`O=C(NCCc1ccccc1)C1CCN(c2ncccn2)CC1`: the activation is 2.88% (inactive).

For the molecule `N#C/C(=C/c1ccc(N2CCCCC2)o1)C(=O)NCCc1c[nH]c2ccccc12`, the activation is 40.9% (active).

For `Cc1ccccc1NS(=O)(=O)c1ccc(OCC(=O)N2CCCCC2)cc1`, the activation was 6.33% (inactive).

Take `Cc1cc(NC(=O)/C(C#N)=C\c2ccc(-c3ccc(SC(F)F)cc3)o2)n(-c2ccccc2)n1`: the activation is 359% (active).

With `N#C/C(=C/c1ccc(N2CCOCC2)o1)C(=O)N1CCOCC1`, the activation was 10.1% (inactive).

Regarding `CCc1ccc(/C=N/n2c(C)cc(C)c(C#N)c2=O)cc1`, the activation is 7.16% (inactive).

Turning to `O=c1oc2ccccc2cc1-c1nc(-c2cccs2)cs1`, the activation was 7.53% (inactive).

As for `Cc1cccc(N2C(=O)c3cccc4c(N(C)CCO)ccc(c34)C2=O)c1`, the activation is 6.7% (inactive).

For `N#CCCN(C(=O)c1ccco1)c1ccccc1`, the activation was 4250% (active).

Take `O=[n+]1c2c(n([O-])c3cc(F)c(N4CCCC4)cc31)CCC2`: the activation is 92% (active).

In the case of `Cc1ccsc1/C=C/C1=Cc2c(sc(NC(=O)CSc3n[nH]c(N)n3)c2C#N)C(C)(C)C1`, the activation is 6.84% (inactive).

For `COc1ccc(/C=N/NC(=O)Cn2c(Cc3ccc(OC)c(OC)c3)nc3ccccc32)cc1`, the activation was 15% (active).

As to `Cc1ccc(C(=O)NN2C(=O)/C(=C/c3cccn3C)SC2=S)cc1`, the activation was 25.1% (active).

Turning to `CN(C)c1ccc(/C=C2\N=C(C(C)(C)C)OC2=O)cc1`, the activation is 7.46% (inactive).

Take `O=c1oc2c(O)cccc2cc1-c1nc2ccccc2[nH]1`: the activation is 8.93% (inactive).

Regarding `N=C1/C(=C\c2coc3ccccc3c2=O)C(=O)N=C2SC(c3ccncc3)=NN12`, the activation is 22.9% (active).

For the molecule `O=C1/C(=C/c2cccs2)N=C(c2cccs2)N1Nc1ccccc1`, the activation is 18.7% (active).

Regarding `COc1ccc(NC(=O)C2CC2)cc1OC1CCCC1`, the activation is -0.05% (inactive).

Regarding `C/C=C/c1ccc(OCCCNCC(C)O)c(OC)c1` (centres undefined), the activation was 663% (active).

Turning to `O=C(Nc1ccccc1)C1=C[C@H](c2ccc3c(c2)OCO3)C[C@H](OCCCCO)O1`, the activation was 13% (active).

On to `CCc1ccc(C(=O)NNc2cc(Cl)ccc2Cl)cc1`, for which the activation was 16.7% (active).

`Cc1cccc(NC2=Nc3ccccc3N3C2=Nc2c(c(C)nn2-c2ccccc2)C3c2ccc(O)c(O)c2)c1` (centres undefined): the activation is 362% (active).

Consider `COc1ccc(/C=C/c2nc3sc4c(c3c(=O)o2)CCC4)cc1`, for which the activation is 292% (active).

Turning to `CN1C(=O)/C(=C/C=C2\SCCN2C)OC1=S`, the activation was 31.5% (active).

For the molecule `CSCCC(NC(=O)c1ccc(Cl)cc1)C(=O)OCC(=O)c1ccc[nH]1` (centres undefined), the activation is 9.46% (inactive).

Regarding `COc1ccccc1/C=[N+](\[O-])C1SC(=S)N(C)C1(C)C` (centres undefined), the activation is 8.76% (inactive).

Take `CN(C)c1ccc(/C=C(\C#N)C(=O)c2ccccc2)cc1`: the activation was 9.54% (inactive).

Take `CCc1ccc(C(=O)NNc2ccccc2F)cc1`: the activation is 7.76% (inactive).

In the case of `Cc1ccc(C)c(S(=O)(=O)N2CCCC2CNC(=O)C(=O)NC2CC2)c1` (centres undefined), the activation is 5.98% (inactive).

For `N#C/C(=C/c1ccc(N2CCOCC2)o1)C(=O)NC1CCCCC1`, the activation was -0.07% (inactive).

With `CC(C)CN(C(=O)CCCc1nc2ccccc2c(=O)[nH]1)c1c(N)n(Cc2ccccc2)c(=O)[nH]c1=O`, the activation was 8.94% (inactive).

As to `Cc1cccc(Nc2c([N+](=O)[O-])c(=O)oc3ccccc23)c1`, the activation is 23.2% (active).

Turning to `O=C1/C(=C/c2cccc(F)c2)Oc2cc(O)ccc21`, the activation was 5.33% (inactive).

Consider `Nc1nc(SCC(=O)Nc2ccccc2)nc2nc3c(cc12)CCCC3`, for which the activation is 12.6% (active).

For `O=C1c2ccccc2-c2onc3c(N4CCN(CCO)CC4)cc(N4CCN(C(=O)c5ccco5)CC4)c1c23`, the activation was 7.32% (inactive).

`CC(=NNC(=O)c1ccncc1)c1ccc2ccccc2c1O`: the activation is 6.88% (inactive).

On to `COc1ccc(Nc2cccc3ccccc23)cc1`, for which the activation was 199% (active).

Turning to `CCN(CC)c1ccc2c(Cl)c(Br)c(=O)oc2c1`, the activation is 8.56% (inactive).

Regarding `O[C@@H]1CN(C2CCCCC2)CC[C@H]1N1CCN(CCc2ccccc2)CC1`, the activation is 18.1% (active).

In the case of `CN(C)c1ccc(/C=C(/C#N)C(=O)Nc2nc3c(s2)CCN(Cc2ccccc2)C3)cc1`, the activation is 10.5% (inactive).

Consider `c1ccc(-c2nc(-c3ccco3)n3ccccc23)cc1`, for which the activation is 1.15% (inactive).

As to `COc1cc(C(=O)NCc2nnc(SCC(=O)Nc3ccc4c(c3)OCO4)o2)cc(OC)c1OC`, the activation is 165% (active).

Consider `Cc1cc2nc3c(=O)[nH]c(=O)[nH]c3nc2c([N+](=O)[O-])c1N`, for which the activation was 2.96% (inactive).

For `Cc1ccc(/C=C/C(=O)Nc2cccc3cccnc23)o1`, the activation was 20.6% (active).

Consider `O=C(OCCN1C(=O)c2cccc3c(N4CCOCC4)ccc(c23)C1=O)c1ccc(Cl)cc1Cl`, for which the activation was 39.1% (active).

Turning to `CCCS(=O)(=O)N1CCC(C(=O)NCCCN2CCC(Cc3ccccc3)CC2)CC1`, the activation was 6.98% (inactive).

On to `O=S(=O)(O)c1nc2ccccc2n1Cc1ccccc1`, for which the activation was 51.8% (active).

Take `S=C(NCCCN1CCOCC1)Nc1ccc(-c2nc3ccccc3[nH]2)cc1`: the activation is 17% (active).

For the molecule `O=C(O)CCC(=O)NNC(=O)c1ccc(-c2ccccc2)cc1`, the activation was 104% (active).

In the case of `COc1ccccc1N=Cc1c(C)c(C#N)c2[nH]c3ccccc3n2c1=O`, the activation is 1.91% (inactive).

Take `Nc1c(S(=O)(=O)c2ccccc2)c2nc3ccccc3nc2n1/N=C/c1ccco1`: the activation was 4.69% (inactive).

As for `C[C@H](CO)N1C[C@H](C)[C@@H](CN(C)S(=O)(=O)c2cccs2)Oc2c(NC(=O)Nc3ccc4c(c3)OCO4)cccc2C1=O`, the activation was 9.29% (inactive).

Regarding `COc1cc(N2CCCC2)c(OC)cc1/C=C(/C#N)c1ccc(Br)cc1`, the activation is 12.2% (active).

For `CCN(CC)c1ccc(NC(=S)Nc2ccc(F)cc2)cc1`, the activation was 5.29% (inactive).

As to `Cc1cc(S(=O)(=O)NC(C)C)ccc1OCC(=O)NCc1ccccc1`, the activation was 3.1% (inactive).

With `Cc1cccc(NC(=O)CN2C(=O)N/C(=C/c3ccc(C)s3)C2=O)c1`, the activation was 12.8% (active).

With `CCCNC(=O)C12CCC(C)(C(=O)C1Br)C2(C)C` (centres undefined), the activation is 12.4% (active).

Take `COc1cc(N2CCCC2)c(OC)cc1/C=C1/NC(=S)NC1=O`: the activation was 113% (active).

Consider `Cc1cc(N/C=C\c2nnnn2-c2ccc(F)cc2)no1`, for which the activation was 979% (active).

With `CC(Sc1nnc(NCc2ccccc2)s1)C(=O)Nc1ccc2c(c1)C(=O)c1ccccc1C2=O` (centres undefined), the activation was 137% (active).
